Assay [1] in a line: inhibitors of TNFa-induced NFkB p65 translocation, primary screen, imaging, HUVEC, MLSMR starter and 10KST1 sets (AID 438;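 active means inhibition above 20% together with a positive visual image hit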;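 further: compound added about 3h40 before a 20 min TNFalpha stimulation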;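 on inhibition: signal is the nuclear over cytoplasmic p65 intensity ratio per well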). The settings on record: HUVEC TNFa-induced p65 nuclear translocation; cell count: measured here: nuclei count (cytotoxicity indicator), at 2.08 µM; inhibition: at 2 µM, stronger effect = higher value, 0% TNFa-plus-vehicle, 100% no-TNFa wells.
A short description of assay [2]: inhibitors of mutant huntingtin aggregation, primary screen, imaging, exon1htt(103Q)mCFP cells, high-content imaging (AID 483;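 active means visual image review flags a hit and inhibition of aggregation exceeds 20%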;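 further: compound exposure lasted 3 days before fixation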;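 on nuclei count: percent of the per-plate median nuclei count of sample wells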). The settings on record: exon1htt(103Q)mCFP cell line, aggregate imaging, at 2 µM; inhibition of aggregation: stronger effect = higher value; nuclei count: measured here: cell count, toxicity.
Assay [3] is described as follows: inhibitors of E-selectin induction by TNFa, primary screen, imaging, HUVEC, immunofluorescence, MLSMR starter and 10KST1 sets (AID 487).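 On inhibition: signal is fraction of cell area covered by stained E-selectin grains.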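 On nuclei count: 100% = median nuclei count of all wells on the same plate.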 Conditions: HUVEC TNFalpha-induced E-selectin immunofluorescence imaging, at 2 µM; inhibition: stronger effect = higher value; nuclei count: measured here: cell number, toxicity.
For assay [4], the target named is Voltage-gated potassium channel subunit beta-2 (Rattus norvegicus) (UniProt P62483). In words: KvBeta enzyme negative modulators, primary screen, biochemical, NADPH fluorescence (AID 622;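 active means fluorescence slope higher than the sample average by over 3 SD, cut at about -0.22 in these data, passing the limit was not always enough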;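 further: slope of raw intensity against log time taken from 70 to 1610 s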). The settings on record: recombinant KvBeta, 4-cyanobenzaldehyde reduction, at 10 µM, stronger effect = higher value.
Voltage-gated potassium channel subunit beta-2 (Rattus norvegicus), sequence (P62483 whole entry, looked up): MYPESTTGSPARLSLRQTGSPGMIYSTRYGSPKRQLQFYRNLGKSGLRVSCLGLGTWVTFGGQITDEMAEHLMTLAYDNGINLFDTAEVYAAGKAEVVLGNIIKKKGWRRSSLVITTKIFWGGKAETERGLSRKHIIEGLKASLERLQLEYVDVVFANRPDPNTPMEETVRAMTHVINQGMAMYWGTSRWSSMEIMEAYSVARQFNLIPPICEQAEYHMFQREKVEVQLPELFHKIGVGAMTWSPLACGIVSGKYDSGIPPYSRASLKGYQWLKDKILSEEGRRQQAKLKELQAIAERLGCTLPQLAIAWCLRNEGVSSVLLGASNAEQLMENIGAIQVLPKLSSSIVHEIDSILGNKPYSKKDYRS
For assay [5] the target is unchanged. In words: KvBeta positive modulators, primary screen, biochemical, NADPH fluorescence (AID 623;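 active means NADPH fluorescence slope more negative than the mean of all samples by about 3 SD, 99.7% confidence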;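 further: fluorescence intensity change per second fitted from 20 to 320 s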). The settings on record: Recombinant KvBeta, NADPH fluorescence decrease slope, 10 min; at 10 µM; stronger effect = lower value.
The target of assay [6] is Alpha-2C adrenergic receptor (Homo sapiens) (UniProt P18825). In words: modulators of alpha2C/GIRK thallium flux, primary screen, cell-based, HEK293 alpha2C/GIRK1/2 (AID 624;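 active means fluorescence slope after compound addition differing from the mean of all screened samples at 99.7% confidence, in either direction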;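 further: slope of fluorescence ratio to pre-addition baseline per second over 15 to 24 s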). Conditions: thallium flux BTC fluorescence, at 10 µM, actives lie on both sides.
Alpha-2C adrenergic receptor (Homo sapiens), sequence (P18825 whole entry, looked up): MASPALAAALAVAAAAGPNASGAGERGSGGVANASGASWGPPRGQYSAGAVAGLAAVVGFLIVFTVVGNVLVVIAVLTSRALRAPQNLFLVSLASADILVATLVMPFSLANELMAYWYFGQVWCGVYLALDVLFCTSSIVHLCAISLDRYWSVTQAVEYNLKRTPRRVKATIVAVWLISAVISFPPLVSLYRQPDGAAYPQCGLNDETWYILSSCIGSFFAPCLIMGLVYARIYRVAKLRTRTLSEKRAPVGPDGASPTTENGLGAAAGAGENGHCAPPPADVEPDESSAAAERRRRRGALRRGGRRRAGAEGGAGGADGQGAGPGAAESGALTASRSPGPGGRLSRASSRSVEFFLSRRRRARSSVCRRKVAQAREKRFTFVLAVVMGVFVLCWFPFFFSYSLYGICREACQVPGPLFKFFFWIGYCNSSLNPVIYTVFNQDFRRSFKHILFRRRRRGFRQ
Assay [7] is described as follows: inhibitors of larval lipid processing in zebrafish, primary screen, whole organism, PED6 fluorescence, gall bladder and intestine (AID 686;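 active means a full or partial loss of lipid-probe fluorescence in the fish gall bladder, intestine or both, judged by eye; inactive means no fluorescence loss, or compound toxic to the fish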;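 further: larvae 5 to 7 days old with five fish per well; signal comes from phospholipase A2 cleavage of quenched PED6 carried via bile; overnight exposure to compound and PED6 before scoring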). The settings on record: Zebrafish larvae PED6 lipid processing, fluorescence scoring; screened at 20 µM (by protocol). An outline of the steps:
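System: live zebrafish larvae aged 5-7 days, whole organism; measure: graded gall bladder and intestinal fluorescence inhibition per well; incubation: overnight exposure; reagent: ingested quenched lipid PED6 at 100 nM; signal: By-eye fluorescence microscopy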

The nature of assay [8]: inhibitors of Sendai virus-induced IRF3 signaling, primary screen, TLR/RLR signaling modifier project, cell-based, Sendai virus stimulus, luciferase, 10K MLSCN set (AID 602276;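 active means inhibition at or above 50% at 10 µM; inactive means inhibition below 50%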;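 further: firefly luciferase from ISG56 promoter only with Renilla not read in this screen; 0% = Sendai virus plus DMSO and 100% = medium plus DMSO without virus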). Conditions: HEK293 RL24 IRF3 luciferase reporter, at 10 µM, stronger effect = higher value.
Assay [9] in a line: inhibitors of poly I:C-induced TLR3 signaling, primary screen, cell-based, poly I:C stimulus, luciferase, 10K MLSCN set (AID 602277;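 active means inhibition of the reporter signal at or above 50%; inactive means inhibition below 50%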). The settings on record: HEK293-TLR3 RL24 IRF3 luciferase reporter, at 10 µM, stronger effect = higher value. In general terms: Reporter assays use an easily measured gene product as a stand-in for the process of interest.

Calls of active or inactive are those of the source.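 How the source made its calls, unless noted: active means visually confirmed hit in the image check and inhibition above 20%; inconclusive means visually confirmed hit but inhibition not above 20%; inactive means no visual hit in the image check.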

One may read the inhibition as the drop in the measured response relative to a control, in per cent. For `COc1ccccc1OCCNC(=O)c1cccs1`, the cell count in [1] is 333. Besides, the inhibition in [1] was 4.3% (inactive); in assay [3], -31.8% (inactive); in assay [8], -16% (inactive); in assay [9], -43% (inactive). Also, in assay [2], the inhibition of aggregation is 12.7% (inactive). Also, the nuclei count in assay [2] was found to be 97.7%; in assay [3], 99%. For the same compound, in assay [4], the fluorescence slope was -0.383 (inactive). Also, the NADPH fluorescence slope in assay [5] is -5.1e-05 (inactive). Also, the slope in assay [6] was 0.00529 (inactive). Moreover, the call in assay [7] was inactive.
Regarding `COC(=O)CSc1nnc(-c2ccc(OC)cc2OC)o1`, the cell count in assay [1] was determined as 609. For the same compound, the inhibition is 6.3% (inactive) in assay [1], 44.6% (inactive) in [3], 13.1% (inactive) in [8] and 10.4% (inactive) in assay [9]. The inhibition of aggregation in [2] is 6.1% (inactive). The nuclei count in assay [2] is 109%; in assay [3], 90.8%. Also, the fluorescence slope in assay [4] is -0.397 (inactive). For the same compound, in assay [5], the NADPH fluorescence slope was -5.2e-05 (inactive). Further, in assay [6], the slope is 0.00519 (inactive). For the same compound, the result in assay [7] was inactive.
As to `CC(=O)Nc1c(O)[nH]c2ccccc12`, the cell count in assay [1] was 566. Also, the inhibition in assay [1] is -25.9% (inactive); in assay [3], -5.9% (inactive); in assay [8], 10.4% (inactive); in [9] it was 16.8% (inactive). In addition, the inhibition of aggregation in [2] is -9.8% (inactive). For the same compound, the nuclei count in assay [2] is 98.9%; in assay [3], 102%. In addition, in [4], the fluorescence slope is -0.414 (inactive). Moreover, the NADPH fluorescence slope in assay [5] is -5.4e-05 (inactive). Further, the slope in [6] was 0.00575 (inactive). The call in assay [7] was inactive.
On to `O=C(CSc1nnnn1-c1ccccc1)Nc1ccc(Cl)cc1`, for which the cell count in assay [1] is 561. The inhibition in assay [1] was -0.2% (inactive); in assay [3], -73.4% (inactive); in assay [8], -14.3% (inactive); in [9], -15.3% (inactive). In assay [2], the inhibition of aggregation was 17.5% (inactive). Besides, the nuclei count is 108% in [2] and 67.8% in assay [3]. The fluorescence slope in assay [4] is -0.377 (inactive). Further, the NADPH fluorescence slope in [5] is 4e-06 (inactive). Further, the slope in assay [6] is 0.00622 (inactive). Besides, in assay [7], the compound was classed as inactive.
Turning to `COc1cccc(NC(=O)c2ccccc2NS(C)(=O)=O)c1`, in assay [1], the cell count came out at 328. In addition, the inhibition in assay [1] was -6.5% (inactive); in [3] it was -133% (inactive); in assay [8], 18.7% (inactive); in assay [9], 13.1% (inactive). Further, the inhibition of aggregation in [2] was -12.9% (inactive). The nuclei count was 112% in assay [2] and 149% in [3]. The fluorescence slope in assay [4] was -0.418 (inactive). Further, the NADPH fluorescence slope in assay [5] is -3.8e-05 (inactive). The slope in assay [6] was 0.00548 (inactive). Also, in assay [7], the result was inactive.
As for `O=C(O)CCc1ccc(-c2cccs2)n1NC(=O)c1ccccc1Br`, the cell count in [1] is 338. Besides, the inhibition in assay [1] was -5.2% (inactive); in [3], -46.9% (inactive); in assay [8] it was 19.5% (inactive); in assay [9] it was 14.2% (inactive). For the same compound, the inhibition of aggregation in [2] was 2.7% (inactive). In addition, the nuclei count in [2] was determined as 94.1%; in assay [3], 115%. Besides, the fluorescence slope in assay [4] was -0.416 (inactive). Also, the NADPH fluorescence slope in assay [5] was -5.2e-05 (inactive). In addition, the slope in assay [6] is 0.0044 (inactive). Moreover, in [7], the result was inactive.
As to `Cc1ccc(S(=O)(=O)N2CCN(C(=O)N3CCOCC3)C2c2ccc(N(C)C)cc2)cc1` (stereo not drawn), in [1], the cell count is 377. Besides, the inhibition is -0.5% (inactive) in assay [1], -44.5% (inactive) in assay [3], 12.8% (inactive) in [8] and 8.2% (inactive) in [9]. Also, the inhibition of aggregation in [2] is 0.7% (inactive). Also, the nuclei count amounted to 98% in assay [2] and 121% in assay [3]. In assay [4], the fluorescence slope is -0.419 (inactive). In addition, the NADPH fluorescence slope in assay [5] was -5.2e-05 (inactive). In addition, the slope in assay [6] was 0.00452 (inactive). The call in assay [7] was inactive.
Take `FC(F)Oc1cccc2cccnc12`: the cell count in assay [1] was found to be 538. Also, the inhibition in assay [1] is -5.8% (inactive); in assay [3] it was 67.2% (active); in assay [8] it was 10.2% (inactive); in [9], 9.81% (inactive). Also, the inhibition of aggregation in assay [2] was -5.4% (inactive). Further, the nuclei count turned out to be 103% in assay [2] and 82.3% in [3]. The fluorescence slope in [4] is -0.345 (inactive). Moreover, the NADPH fluorescence slope in assay [5] is -1.3e-05 (inactive). The slope in [6] is 0.00451 (inactive). The compound was classed as inactive in [7].
On to `CCNc1ccc(S(=O)(=O)C(F)(F)F)cc1NC(=O)C12CCC(CC1)C2`, for which, in assay [1], the cell count turned out to be 380. Also, the inhibition in [1] is 2.5% (inactive); in assay [3] it was -30.6% (inactive); in assay [8] it was -90% (inactive); in [9], 99.7% (active). Besides, the inhibition of aggregation in [2] was -4.3% (inactive). Moreover, the nuclei count in assay [2] came to 108%; in assay [3], 101%. Further, the fluorescence slope in assay [4] is -0.481 (inactive). Also, in assay [5], the NADPH fluorescence slope is -3.1e-05 (inactive). Besides, in assay [6], the slope was 0.0047 (inactive). The compound was classed as inactive in assay [7].
As to `CCCN1Cc2cccc(C(=O)NC3CCCC3)c2C1=O`, the cell count in assay [1] amounted to 653. The inhibition in [1] was 0.7% (inactive); in assay [3], -62.4% (inactive); in assay [8] it was 11.8% (inactive); in assay [9], 22.8% (inactive). Moreover, the inhibition of aggregation in [2] was 14% (inactive). Moreover, the nuclei count in [2] stood at 95.2%; in assay [3], 101%. Moreover, the fluorescence slope in assay [4] was -0.349 (inactive). The NADPH fluorescence slope in assay [5] was -6.1e-05 (inactive). The slope in assay [6] was 0.0059 (inactive). In addition, the compound was called inactive in assay [7].
Consider `CC(=O)Nc1nnc(SCC(=O)NCC2CCCO2)s1` (stereo not drawn), for which the cell count in assay [1] was found to be 415. Besides, the inhibition in assay [1] is 6% (inactive); in assay [3], -123% (inactive); in [8] it was -10.9% (inactive); in assay [9], -9.89% (inactive). Further, the inhibition of aggregation in [2] was -1.3% (inactive). Further, the figures for the nuclei count in assay [2] and in assay [3] were 102% and 110%, respectively. The fluorescence slope in [4] was -0.413 (inactive). Also, the NADPH fluorescence slope in assay [5] is -3.1e-05 (inactive). Further, the slope in assay [6] was 0.00542 (inactive). The compound was called inactive in assay [7].
In the case of `Cc1ccc(OCC2Cn3c(nc4c3c(=O)n(C)c(=O)n4C)O2)cc1` (stereo not drawn), the cell count in [1] worked out at 423. The inhibition in [1] was 1.8% (inactive); in assay [3], -13.1% (inactive); in assay [8], 17.1% (inactive); in assay [9], 11.7% (inactive). Also, the inhibition of aggregation in assay [2] was 22.4% (inactive). The nuclei count came out at 104% in assay [2] and 120% in [3]. Besides, the fluorescence slope in [4] was -0.406 (inactive). Moreover, the NADPH fluorescence slope in assay [5] is -2.7e-05 (inactive). In addition, the slope in [6] was 0.00486 (inactive). The outcome in assay [7] was inactive.
Take `O=C(Nc1cc(C(=O)N2CCCC2)ccc1N1CCCC1)c1ccccc1F`: the cell count in [1] was 612. The inhibition in assay [1] was 2% (inactive); in [3], -93% (inactive); in assay [8], -1.26% (inactive); in [9], -54% (inactive). Further, the inhibition of aggregation in [2] was -12.8% (inactive). Moreover, the values for the nuclei count in assay [2] and in [3] were 107% and 95.8%, respectively. Further, the fluorescence slope in assay [4] is -0.343 (inactive). Also, in assay [5], the NADPH fluorescence slope was -7.2e-05 (inactive). The slope in [6] was 0.00481 (inactive). Moreover, the call in [7] was inactive.
On to `O=C(O)c1ccc(S(=O)(=O)Cc2ccccc2)cc1`, for which the cell count in assay [1] came to 422. In addition, the inhibition in assay [1] was 11.4% (inactive); in assay [3], -81.2% (inactive); in assay [8], 16.7% (inactive); in [9] it was 11.3% (inactive). Moreover, the inhibition of aggregation in assay [2] was 3% (inactive). In addition, the nuclei count in assay [2] is 88.3%; in assay [3] it was 113%. The fluorescence slope in [4] was -0.421 (inactive). Besides, in assay [5], the NADPH fluorescence slope is 7.6e-07 (inactive). The slope in [6] was 0.00596 (inactive). Further, in [7], the outcome was inactive.
